miR122 inh = inhibitors of miR-122 in Huh7 cells. 340,000 compounds, 0.3% hits. Huh7 miR-122 Renilla luciferase sensor, 48 h; neutral wells = 0, positive control = 100. activation (reporter increase), % at 12.5 µM. AID 602342;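 active means mean replicate activation score at least 90 and every replicate individually at or above 90; inconclusive means only one of the two criteria met; inactive means neither criterion met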;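 further: higher luciferase means less miR-122 activity so hits act as miR-122 inhibitors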
CFTR F508del cor = CFTR F508del correction in bronchial cells | AID 720511 | activity (quench increase), % at 7.58 µM | CFBE cells, YFP halide quenching; stimulated with forskolin plus potentiator P3; % fluorescence drop versus neutral controls | 350,000 compounds, 0.36% hits;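 active means mean added fluorescence quench of at least 8% versus neutral control, with both replicates also reaching 8%; inconclusive means only one of the mean or replicate conditions met; inactive means mean below 8% and not both replicates reaching 8%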;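 further: cells transiently co-express mutant CFTR-F508del with the halide-sensitive YFP; corrector assay measuring rescue of mutant channel to the surface after 24 h compound exposure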
Cneo AK release = causes C. neoformans cell lysis; adenylate kinase release luminescence, 4 h; normalised: neutral wells 0, clomiphene wells 100; lysis activity, % at 15 µM; 360,000 compounds, 0.2% hits;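 active means mean lysis activity across replicates of at least 80%, whatever share of replicates individually reach that level; inactive means mean lysis activity below 80%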
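Material – Cryptococcus neoformans yeast cells · Quantity – 5 × 10^6 yeast cells/mL · Buffer or medium – YPD medium · Compound – single dose · Timing – 4 h static compound exposure, 37 °C, read 1 h post-reagent · Signal – adenylate kinase release luminescence · Read-out basis – lysis from increased AK signal · Benchmarks – Clomiphene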
INS-1E GSIS act = GLuc luminescence reporter in INS-1E cells, primary screen for activators of glucose-dependent secretion of insulin; INS-1E GLuc reporter insulin secretion, 2-3 h; activation, % at 16.6 µM; 370,000 compounds, 0.61% hits; AID 743287;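 active means lowest replicate activation of at least 40%, so every replicate reaches that level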
rRNA inh HTS = inhibitors of bacterial rRNA selective over humanized ribosomes | E. coli WT GFP vs humanized-ribosome RFP mutants, fluorescence, 24 h; stronger effect = lower value; DMSO median 0, no signal -100 | GFP signal change (wild-type ribosome), % (concentration not given with the values) | 350,000 compounds, 1.6% hits | AID 720706;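 active means significant combined selectivity score with lowered wild-type GFP, culture density cut under 30%, mutant RFP and density less affected; inactive means any of these conditions unmet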
Env fusion inh = inhibitors of HIV Env-mediated cell fusion; AID 651610; inhibition, % at 12.3 µM; HeLa-JRFL Env/CEM21 cell fusion, luciferase; 360,000 compounds, 1.1% hits;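 active means mean replicate inhibition score of at least 50 and every replicate individually at or above 50; inconclusive means only one of the two criteria met; inactive means mean below 50 and not all replicates reaching 50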
Hits are given with their value; - = inactive; ? = inconclusive; . = no result given; [ ] = another dose, or the depositor's remark. Compounds with a hit are over-represented: about 3.1% of the library has one in this group of screens.

SMILES	miR122 inh	CFTR F508del cor	Cneo AK release	INS-1E GSIS act	rRNA inh HTS	Env fusion inh
O=C(Nc1ccc2c(c1)OCO2)c1ccc([N+](=O)[O-])cc1[N+](=O)[O-]	.	-	-	-	-18.8	-
COc1ccc([N+](=O)[O-])cc1/C=N/NC(=O)CNC(=O)c1cccc(F)c1	-	-	-	.	-23	.
CC(=O)N(C)C[C@@H]1Oc2c(NS(C)(=O)=O)cccc2C(=O)N(C)C[C@H]1C	.	.	.	-	-	.
CC(C)(C)C1CCC(OC(=O)C[N+]2(C)CCCC2)CC1 (stereo not given)	.	-	.	-	-	-
O=C(c1ccc(F)cc1)N1CC(=O)N2[C@H](CO)[C@H](c3ccc(C#CCC4CCCC4)cc3)[C@H]2C1	.	-	.	-	-	.
O=C(NCCc1ccccc1)c1ccc(-c2ccccc2C(F)(F)F)o1	.	-	.	-	-	-
CCC(C)[C@@H](CN(N=O)[C@@H](Cc1ccccc1)CN(C)N=O)N(CCc1ccccc1)N=O (stereo not given in full)	-	.	-	.	.	.
CO[C@H]1CN(C)C(=O)c2cc(NC(C)=O)ccc2OC[C@@H](C)N(C(=O)c2ccc(F)cc2)C[C@@H]1C	.	-	-	-	-	-
C[C@H](CO)N1C[C@H](C)[C@@H](CN(C)S(=O)(=O)c2ccccc2)Oc2ccc(NC(=O)C3CC3)cc2CC1=O	-	-	-	-	-	-
CCN(CC(O)Cn1c2ccccc2c2ccccc21)S(=O)(=O)c1ccc(F)cc1 (stereo not given)	-	.	-	-	.	-
COC(=O)CSc1nc2ccc(C)cc2[nH]1	-	.	-	-	.	.
O=C(NC1CC1)C1=C[C@@H](c2ccc(Br)cc2)C[C@@H](OCCCCO)O1	-	-	-	.	-18.6	-
COc1cccc(CN2CC(C(=O)N(C)Cc3ccc(C)cc3)CCC2=O)c1 (stereo not given)	-	-	-	-	-	58.2
Cc1cc(CNC(=O)COc2ccc(C)c(C)c2)c2ccccc2n1	-	-	-	-	-24.9	-
COc1ccc(C2C3=C(COC3=O)Oc3cc4c(cc32)OCO4)cc1OC (stereo not given)	.	9.6	.	.	-	-
COc1ccc(NC(=O)Nc2ccc3c(c2)C(=O)N([C@@H](C)CO)C[C@H](C)[C@@H](CN(C)Cc2ccc(Cl)c(Cl)c2)OCCCC[C@@H](C)O3)cc1	-	-	-	-	-	-
O=C(CSc1nc2ccccc2c(=O)n1CC1CCCO1)NCC1CCCO1 (stereo not given)	-	.	-	-	-	-
CC(C)NC(=O)Nc1ccc2c(c1)C(=O)N([C@H](C)CO)C[C@H](C)[C@@H](CN(C)C(=O)NC(C)C)OCCCC[C@H](C)O2	-	-	113.5	-	-	-
CCC(=O)NC(c1ccc(C)cc1)c1ccc2cccnc2c1O (stereo not given)	-	11	-	.	-	-
CC(=O)N1CC2(C1)[C@H](c1ccc(-c3cccc(F)c3)cc1)[C@H](CO)N2CC1CC1	.	-	.	-	-	.
Cc1ccc(C2Oc3ccccc3C3=C2C(c2cccs2)n2ncnc2N3)cc1 (stereo not given)	-	.	-	.	.	102
Cc1cccn2cc(CCNS(=O)(=O)c3cccs3)nc12	-	-	-	42	-	-
Cc1cc(SCc2ccccc2Cl)nc(=O)[nH]1	-	-	-	-	-	-
COCC(=O)N1[C@@H](CO)[C@@H](c2ccc(-c3ccccc3)cc2)C12CN(C(C)=O)C2	.	-	.	-	-	.
COc1ccccc1NC(=O)N[C@H]1CC[C@H](CCNC(=O)Cc2ccccn2)O[C@H]1CO	.	-	-	-	-	-
SMILES	miR122 inh	CFTR F508del cor	Cneo AK release	INS-1E GSIS act	rRNA inh HTS	Env fusion inh
CCNC(=O)C[C@@H]1CC[C@@H]2[C@H](COC[C@@H](O)CN2Cc2ccncc2)O1	-	-	-	-	-	-
CCOC(=O)C1=C[C@@H](C2CCCC2)N(S(=O)(=O)c2ccc([N+](=O)[O-])cc2)[C@H]1c1ccccc1	-	-	-	-	-	55
Cc1cnc(C(=O)OC(C)C(=O)NCc2ccccc2)cn1 (stereo not given)	-	-	-	59	-	-
C[C@@H]1CN([C@H](C)CO)C(=O)c2cc(C#C[C@@H](C)O)cnc2O[C@@H]1CN(C)C(=O)c1ccncc1	-	-	-	-	-	-
CC(C)Cn1c(O)c(/C=C2\C=NN=C2c2ccccc2)sc1=S	.	-	.	83	.	-
O=C1NCCN(Cc2cccc(Oc3ccccc3)c2)C1CC(=O)N1CCCCC1 (stereo not given)	.	-	-	-	-	72
Cc1ccc(NC(=O)C(=O)NCC2CCCN2S(=O)(=O)c2cccs2)cc1C (stereo not given)	-	-	-	-	-	-
C[C@H](CO)N1C[C@H](C)[C@@H](CN(C)S(=O)(=O)c2ccc(F)cc2)Oc2c(NS(=O)(=O)c3ccc(Cl)cc3)cccc2C1=O	-	-	-	-	-	-
COc1cc(C)ccc1OCCOCCOc1cccc2ccc(C)nc12	-	-	-	-	-32	-
CCOc1ncccc1C(=O)OCC(=O)Nc1ccc(C)c(S(=O)(=O)N2CCOCC2)c1	.	.	.	-	-	-
COc1ccc(Cn2c(=O)c3[nH]cnc3n(-c3ccc(C)cc3)c2=O)cc1	.	-	-	.	-20	-
COc1ccccc1CCn1cnc(C)c1CC(C)C	.	-	.	-	-	-
O=C(CSc1ncnc2c1cnn2-c1ccc(Cl)cc1)NCc1ccc2c(c1)OCO2	-	.	600	-	.	-
Nc1ncnc(N2CCc3ccccc32)c1[N+](=O)[O-]	-	-	-	-	-	66.8
COc1ccccc1-c1ccc([C@H]2[C@@H](C#N)N(C(=O)C3CC3)[C@@H]2CO)cc1	.	-	87.2	-	-	-
CCCC(=O)Nc1ccc2c(c1)C(=O)N(C)C[C@@H](OC)[C@H](C)CN(Cc1nccs1)[C@@H](C)CO2	.	-	-	-	-	-
Cc1noc(C)c1S(=O)(=O)Nc1ccc2c(c1)CC(=O)N([C@@H](C)CO)C[C@@H](C)[C@H](CN(C)S(=O)(=O)c1ccccc1)O2	-	-	-	-	-	-
CC(=O)NNC(=O)CCn1c2c(c3ccccc31)CCCC2	-	-	-	-	-	-
COc1ccc(-c2cc(C(=O)NCc3ccc(Cl)cc3)no2)cc1OC	-	.	-	-	.	-
Cc1ccc(OCC(=O)N2CCN(c3nnc(-c4ccc(C)cc4)c4ccccc34)CC2)cc1	-	.	-	.	.	-
